According to ChEMBL document CHEMBL2380239, “Novel ROS-activated agents utilize a tethered amine to selectively target acute myeloid leukemia” (Bioorg Med Chem Lett, 2013):

Assays:
HeLa = assay: Cytotoxicity against human HeLa cells after 48 hrs by MTT assay; assay type: functional, cell-based
A498 = assay: Growth inhibition of human A498 cells after 48 hrs by sulforhodamine B assay; assay type: functional; details: A498, 48 h
How it was run: (§1)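 Run in the National Cancer Institute 60-cell-line panel screen. Viability was read by sulforhodamine B staining of total protein content, so it reflects cell number rather than metabolic activity. Values are reported as GI50.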

MDA-MB-231 = assay: Growth inhibition of human MDA-MB-231 cells after 48 hrs by sulforhodamine B assay; assay type: functional; details: MDA-MB-231, 48 h; how it was run: as §1
[1] = Cytotoxicity against human MA9.3 cells after 48 hrs by MTT assay; assay type: functional, cell-based
How it was run: (§2)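 Non-transformed human CD34+ blood stem/progenitor cells from umbilical cord blood were run alongside MA9.3, an AML line made by introducing the MLL-AF9 oncogene into human CD34+ cells. IC50 was determined on each cell type. Therapeutic index is the ratio between the MA9.3 and CD34+ IC50 values.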

SNB-75 = assay: Growth inhibition of human SNB75 cells after 48 hrs by sulforhodamine B assay; assay type: functional; details: SNB-75, 48 h
How it was run: (§3)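 Run within the National Cancer Institute 60-cell-line panel. Viability was read by sulforhodamine B staining of total cellular protein, as a measure of cell number rather than metabolic activity. GI50 values were taken from the panel data.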

CAKI-1 = assay: Growth inhibition of human CAKI-1 cells after 48 hrs by sulforhodamine B assay; assay type: functional; details: CAKI-1, 48 h; how it was run: as §1
LOX IMVI = assay: Growth inhibition of human LOXIMVI cells after 48 hrs by sulforhodamine B assay; assay type: functional; how it was run: as §1
M14 = assay: Growth inhibition of human M14 cells after 48 hrs by sulforhodamine B assay; assay type: functional; details: M14, 48 h; how it was run: as §1
HL-60(TB) = assay: Growth inhibition of human HL-60(TB) cells after 48 hrs by sulforhodamine B assay; assay type: functional; details: HL-60, 48 h
How it was run: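 Tested through the National Cancer Institute's NCI-60 cell line panel screen. Viability was read by sulforhodamine B staining, which measures total cellular protein and so reflects cell number rather than metabolic activity. The value is reported as GI50.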

SW-620 = assay: Growth inhibition of human SW620 cells after 48 hrs by sulforhodamine B assay; assay type: functional; details: SW-620, 48 h; how it was run: as §3
SNB-19 = assay: Growth inhibition of human SNB19 cells after 48 hrs by sulforhodamine B assay; assay type: functional; details: SNB-19, 48 h; how it was run: as §3
Hs-578T = assay: Growth inhibition of human Hs578T cells after 48 hrs by sulforhodamine B assay; assay type: functional; how it was run: as §1
IGROV-1 = assay: Growth inhibition of human IGROV1 cells after 48 hrs by sulforhodamine B assay; assay type: functional; details: IGROV-1, 48 h; how it was run: as §1
[2] = Cytotoxicity against human CD34-positive blood stem/progenitor cells after 48 hrs by MTT assay; assay type: cell-based; how it was run: as §2
NCI-H226 = assay: Growth inhibition of human NCI-H226 cells after 48 hrs by sulforhodamine B assay; assay type: functional; details: NCI-H226, 48 h; how it was run: as §1
MCF7 = assay: Growth inhibition of human MCF7 cells after 48 hrs by sulforhodamine B assay; assay type: functional; details: MCF7, 48 h; how it was run: as §1
MOLT-4 = assay: Growth inhibition of human MOLT4 cells after 48 hrs by sulforhodamine B assay; assay type: functional; details: MOLT-4, 48 h; how it was run: as §1
RPMI-8226 = assay: Growth inhibition of human RPMI8226 cells after 48 hrs by sulforhodamine B assay; assay type: functional; details: RPMI-8226, 48 h; how it was run: as §1
SR = assay: Growth inhibition of human SR cells after 48 hrs by sulforhodamine B assay; assay type: functional; how it was run: as §3
SK-OV-3 = assay: Growth inhibition of human SKOV3 cells after 48 hrs by sulforhodamine B assay; assay type: functional; details: SK-OV-3, 48 h; how it was run: as §1
A549 = assay: Growth inhibition of human A549/ATCC cells after 48 hrs by sulforhodamine B assay; assay type: functional; details: A549, 48 h; how it was run: as §1
[3] = Growth inhibition of human NCI-ADR-RES cells after 48 hrs by sulforhodamine B assay; assay type: functional; how it was run: as §1
SK-MEL-28 = assay: Growth inhibition of human SK-MEL-28 cells after 48 hrs by sulforhodamine B assay; assay type: functional; details: SK-MEL-28, 48 h; how it was run: as §1
OVCAR-5 = assay: Growth inhibition of human OVCAR5 cells after 48 hrs by sulforhodamine B assay; assay type: functional; details: OVCAR-5, 48 h; how it was run: as §1
[4] = Therapeutic index, ratio of IC50 for human CD34-positive blood stem/progenitor cells to IC50 for human MA9.3 cells; details: CD34-positive blood stem/progenitor cells versus MA9.3 cells, read-out: Ratio IC50
How it was run: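 Cytotoxicity was measured in parallel on non-cancerous human CD34+ blood stem/progenitor cells (UCB) and on the MA9.3 AML line, which was made by introducing the MLL-AF9 oncogene into human CD34+ cells. The index is IC50 in CD34+ cells divided by IC50 in MA9.3, reported as mean ± error.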

BT-549 = assay: Growth inhibition of human BT549 cells after 48 hrs by sulforhodamine B assay; assay type: functional; details: BT-549, 48 h; how it was run: as §1
HCT-15 = assay: Growth inhibition of human HCT15 cells after 48 hrs by sulforhodamine B assay; assay type: functional; details: HCT-15, 48 h; how it was run: as §1
OVCAR-8 = assay: Growth inhibition of human OVCAR8 cells after 48 hrs by sulforhodamine B assay; assay type: functional; details: OVCAR-8, 48 h; how it was run: as §1
MDA-MB-468 = assay: Growth inhibition of human MDA-MB-468 cells after 48 hrs by sulforhodamine B assay; assay type: functional; details: MDA-MB-468, 48 h; how it was run: as §1
MDA-MB-435 = assay: Growth inhibition of human MDA-MB-435 cells after 48 hrs by sulforhodamine B assay; assay type: functional; details: MDA-MB-435, 48 h; how it was run: as §1
RXF 393 = assay: Growth inhibition of human RXF393 cells after 48 hrs by sulforhodamine B assay; assay type: functional; details: RXF 393, 48 h; how it was run: as §1
OVCAR-3 = assay: Growth inhibition of human OVCAR3 cells after 48 hrs by sulforhodamine B assay; assay type: functional; details: OVCAR-3, 48 h; how it was run: as §1
U-251 = assay: Growth inhibition of human U251 cells after 48 hrs by sulforhodamine B assay; assay type: functional; details: U-251, 48 h; how it was run: as §3
OVCAR-4 = assay: Growth inhibition of human OVCAR4 cells after 48 hrs by sulforhodamine B assay; assay type: functional; details: OVCAR-4, 48 h; how it was run: as §1
T47D = assay: Growth inhibition of human T47D cells after 48 hrs by sulforhodamine B assay; assay type: functional; how it was run: as §3
HOP-92 = assay: Growth inhibition of human HOP92 cells after 48 hrs by sulforhodamine B assay; assay type: functional; details: HOP-92, 48 h; how it was run: as §1
SK-MEL-2 = assay: Growth inhibition of human SK-MEL-2 cells after 48 hrs by sulforhodamine B assay; assay type: functional; details: SK-MEL-2, 48 h; how it was run: as §1
COLO 205 = assay: Growth inhibition of human COLO205 cells after 48 hrs by sulforhodamine B assay; assay type: functional; details: COLO 205, 48 h; how it was run: as §1
UACC-257 = assay: Growth inhibition of human UACC257 cells after 48 hrs by sulforhodamine B assay; assay type: functional; details: UACC-257, 48 h; how it was run: as §3
UACC-62 = assay: Growth inhibition of human UACC62 cells after 48 hrs by sulforhodamine B assay; assay type: functional; details: UACC-62, 48 h; how it was run: as §3
786-0 = assay: Growth inhibition of human 786-0 cells after 48 hrs by sulforhodamine B assay; assay type: functional; details: 786-0, 48 h; how it was run: as §1
HCT-116 = assay: Growth inhibition of human HCT116 cells after 48 hrs by sulforhodamine B assay; assay type: functional; details: HCT-116, 48 h; how it was run: as §1
UO-31 = assay: Growth inhibition of human UO31 cells after 48 hrs by sulforhodamine B assay; assay type: functional; details: UO-31, 48 h; how it was run: as §3
SF-539 = assay: Growth inhibition of human SF539 cells after 48 hrs by sulforhodamine B assay; assay type: functional; details: SF-539, 48 h; how it was run: as §1
PC-3 = assay: Growth inhibition of human PC3 cells after 48 hrs by sulforhodamine B assay; assay type: functional; details: PC-3, 48 h; how it was run: as §1
[5] = Growth inhibition of human HCC2998 cells after 48 hrs by sulforhodamine B assay; assay type: functional; details: HCC 2998, 48 h; how it was run: as §1
DU-145 = assay: Growth inhibition of human DU145 cells after 48 hrs by sulforhodamine B assay; assay type: functional; details: DU-145, 48 h; how it was run: as §1
ACHN = assay: Growth inhibition of human ACHN cells after 48 hrs by sulforhodamine B assay; assay type: functional; how it was run: as §1
SN12C = assay: Growth inhibition of human SN12C cells after 48 hrs by sulforhodamine B assay; assay type: functional; how it was run: as §3
HOP-62 = assay: Growth inhibition of human HOP62 cells after 48 hrs by sulforhodamine B assay; assay type: functional; details: HOP-62, 48 h; how it was run: as §1
NCI-H322M = assay: Growth inhibition of human NCI-H322M cells after 48 hrs by sulforhodamine B assay; assay type: functional; how it was run: as §1
HT-29 = assay: Growth inhibition of human HT-29 cells after 48 hrs by sulforhodamine B assay; assay type: functional; details: HT-29, 48 h; how it was run: as §1
CCRF-CEM = assay: Growth inhibition of human CCRF-CEM cells after 48 hrs by sulforhodamine B assay; assay type: functional; how it was run: as §1
KM12 = assay: Growth inhibition of human KM12 cells after 48 hrs by sulforhodamine B assay; assay type: functional; details: KM12, 48 h; how it was run: as §1
NCI-H23 = assay: Growth inhibition of human NCI-H23 cells after 48 hrs by sulforhodamine B assay; assay type: functional; details: NCI-H23, 48 h; how it was run: as §1
TK-10 = assay: Growth inhibition of human TK10 cells after 48 hrs by sulforhodamine B assay; assay type: functional; details: TK-10, 48 h; how it was run: as §3
NCI-H522 = assay: Growth inhibition of human NCI-H522 cells after 48 hrs by sulforhodamine B assay; assay type: functional; details: NCI-H522, 48 h; how it was run: as §1
SF-268 = assay: Growth inhibition of human SF268 cells after 48 hrs by sulforhodamine B assay; assay type: functional; details: SF-268, 48 h; how it was run: as §1
SK-MEL-5 = assay: Growth inhibition of human SK-MEL-5 cells after 48 hrs by sulforhodamine B assay; assay type: functional; details: SK-MEL-5, 48 h; how it was run: as §1

**Q.** For `CCN(CCCOc1ccc(O)cc1)c1ccccc1`, which IC50 (HeLa) is on record?
**A.** 14000 nM

**Q.** What does the source list for `CN(CCCOc1ccc(O)cc1)c1ccccc1`?
**A.** GI50 (A498): 2600 nM; GI50 (MDA-MB-231): 6900 nM; IC50 [1]: 700 nM; IC50 (HeLa): 9000 nM; GI50 (SNB-75): 3000 nM; GI50 (CAKI-1): 300 nM; GI50 (LOX IMVI): 2800 nM; GI50 (M14): 1700 nM; GI50 (HL-60(TB)): 900 nM; GI50 (SW-620): 1300 nM; GI50 (SNB-19): 7900 nM; GI50 (Hs-578T): 3100 nM; GI50 (IGROV-1): 4100 nM; IC50 [2]: 5400 nM; GI50 (NCI-H226): 10500 nM; GI50 (MCF7): 2600 nM; GI50 (MOLT-4): 2000 nM; GI50 (RPMI-8226): 1200 nM; GI50 (SR): 2500 nM; GI50 (SK-OV-3): 11500 nM; GI50 (A549): 2200 nM; GI50 [3]: 1500 nM; GI50 (SK-MEL-28): 12300 nM; GI50 (OVCAR-5): 7800 nM; selectivity ratio [4]: 7.7; GI50 (BT-549): 1700 nM; GI50 (HCT-15): 3500 nM; GI50 (OVCAR-8): 1500 nM; GI50 (MDA-MB-468): 3300 nM; GI50 (MDA-MB-435): 6600 nM; GI50 (RXF 393): 2100 nM; GI50 (OVCAR-3): 4000 nM; GI50 (U-251): 1700 nM; GI50 (OVCAR-4): 11700 nM; GI50 (T47D): 4600 nM; GI50 (HOP-92): 500 nM; GI50 (SK-MEL-2): 10500 nM; GI50 (COLO 205): 13800 nM; GI50 (UACC-257): 8100 nM; GI50 (UACC-62): 2100 nM; GI50 (786-0): 1900 nM; GI50 (HCT-116): 3500 nM; GI50 (UO-31): 400 nM; GI50 (SF-539): 600 nM; GI50 (PC-3): 2100 nM; GI50 [5]: 11200 nM; GI50 (DU-145): 2800 nM; GI50 (ACHN): 300 nM; GI50 (SN12C): 3100 nM; GI50 (HOP-62): 10500 nM; GI50 (NCI-H322M): 12600 nM; GI50 (HT-29): 5600 nM; GI50 (CCRF-CEM): 300 nM; GI50 (KM12): 4300 nM; GI50 (NCI-H23): 3000 nM; GI50 (TK-10): 8300 nM; GI50 (NCI-H522): 2800 nM; GI50 (SF-268): 2200 nM; GI50 (SK-MEL-5): 2100 nM
